SMILES strings stand for the structures.

3 compounds from ChEMBL document CHEMBL2146438, “Radiolabeled cyclosaligenyl monophosphates of 5-iodo-2'-deoxyuridine, 5-iodo-3'-fluoro-2',3'-dideoxyuridine, and 3'-fluorothymidine for molecular radiotherapy of cancer: synthesis and biological evaluation” (J Med Chem, 2012) can be followed below.

A short description of data set [1]: Chemical stability of the compound in phosphate buffer at pH 7.3. The data set is classed as physicochemical.
A short description of data set [2]: Half life of the compound in phosphate buffer at pH 7.3. The data set is classed as physicochemical.
The subject of data set [3] is OVCAR-3. Put plainly: Cellular uptake in human OVCAR3 cells at 46.9 +/- 1.1 kBq/mL up to 90 mins by gamma counting. Type of data set: ADME, cell-based. Particulars: ovcar-3, 1.5 h; call rule not given here. An outline of the steps: (§1)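 Time-course uptake of resolved 125I-labelled diastereomers in LS 174T (colorectal) or OVCAR-3 (ovarian) cells at the stated radioactive concentration; cell-associated radioactivity counted at each time point; mean and std dev, n = 3 per time.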

Data set [4] in a line: Cellular uptake in human LS 174T cells at 46.9 +/- 1.1 kBq/mL up to 90 mins by gamma counting. Type of data set: ADME, cell-based. Particulars: ls174t, 1.5 h. An outline of the steps: as §1
The nature of data set [5]: Cellular uptake in human U87MG cells by gamma counting. The data set is classed as ADME, cell-based. Particulars: u-87mg atcc.
Data set [6] relates to OVCAR-3. The data set can be described thus: Cellular uptake in human OVCAR3 cells after 3 hrs by gamma counting. The data set is classed as ADME, cell-based. Particulars: ovcar-3, 3 h. An outline of the steps:
(§2)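 Concentration-dependent uptake: LS 174T or OVCAR-3 cells exposed to increasing concentrations of 125I-labelled diastereomers for 3 h; 131IUdR added to the medium as internal standard of proliferation; saturable uptake fitted to give Bmax as molecules/cell.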

The nature of data set [7]: Cytotoxicity against human LS 174T cells assessed as colony formation at 114.5 kBq/mL incubated for 4 hrs measured after 21 days by clonogenic assay. The data set is classed as functional, LS174T. A digest of the protocol:
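LS 174T cells exposed 4 h to 114.5 kBq/mL 125I agent, cultured 24 h in nonradioactive medium, then harvested and plated; colonies counted after 21 days; surviving fraction = treated colonies / untreated control colonies.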

Data set [8] concerns OVCAR-3. The data set can be described thus: Cellular uptake in human OVCAR3 cells at 46.9 +/- 1.1 kBq/mL after 90 mins by gamma counting. The data set is classed as ADME, cell-based. Particulars: ovcar-3, 1.5 h. A digest of the protocol:
as §1

Data set [9] can be described thus: Cellular uptake in human LS 174T cells at 46.9 +/- 1.1 kBq/mL after 90 mins by gamma counting. Particulars: ls174t, 1.5 h. The data set is classed as ADME, cell-based. A digest of the protocol:
as §1

Data set [10] is described as follows: Cellular uptake in human LS 174T cells after 3 hrs by gamma counting. Type of data set: ADME, cell-based. Particulars: ls174t. A digest of the protocol:
as §2

The test system of data set [11] is OVCAR-3. Put plainly: Cellular uptake in human OVCAR3 cells at 16.7 +/- 1.2 kBq/mL after 3 hrs by gamma counting. Type of data set: ADME, cell-based. Particulars: ovcar-3, 3 h. A digest of the protocol:
as §1

Data set [12] in a line: Cellular uptake in human LS 174T cells at 13.6 +/- 0.4 kBq/mL after 3 hrs by gamma counting. The data set is classed as ADME, cell-based. Particulars: ls174t. An outline of the steps: as §1
A short description of data set [13]: Cellular uptake in human OVCAR3 cell cytoplasm assessed as per 10^3 cells after 1 hr by gamma counting. The data set is classed as ADME, cell-based. Particulars: ovcar-3, 1 h, 1 h. A digest of the protocol:
(§3)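 OVCAR-3 cells incubated 1 h with 55.5 (0.04) kBq/mL 125I-labelled agent (diastereomer mixtures or resolved slow isomers); fractionated either immediately or after 24 h further growth in fresh nonradioactive medium; 125I in cytoplasm and nucleus counted as cpm/10^3 cells with std dev.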

Data set [14] in a line: Cellular uptake in human OVCAR3 cell cytoplasm assessed as per 10^3 cells after 24 hrs by gamma counting. The data set is classed as ADME, cell-based. Particulars: ovcar-3, 24 h, 24 h. An outline of the steps:
as §3

Data set [15] in a line: Cellular uptake in human OVCAR3 cell nucleus assessed as per 10^3 cells after 1 hr by gamma counting. The data set is classed as ADME, cell-based. Particulars: ovcar-3, 1 h, 1 h. An outline of the steps: as §3
Data set [16] is described as follows: Cellular uptake in human OVCAR3 cell nucleus assessed as per 10^3 cells after 24 hrs by gamma counting. Particulars: ovcar-3, 24 h, 24 h. Type of data set: ADME, cell-based. An outline of the steps:
as §3

The nature of data set [17]: Cellular uptake in human LS 174T cells at 17.5 +/- 0.3 kBq/mL after 3 hrs by gamma counting. Type of data set: ADME, cell-based. Particulars: ls174t. An outline of the steps:
as §1

`O=c1[nH]c(=O)n([C@H]2C[C@H](O)[C@@H](COP3(=O)OCc4ccccc4O3)O2)cc1[125I]` (stereo in doubt; form 1) came in with a K in data set [1] of 2.25 ×10⁻³ /min. The compound further returned a t1/2 in data set [2] of 5.1 h. The Drug uptake result was “Active” in data set [3]; “Active” in [4]; “Dose-dependent effect” in data set [5]; “Dose-dependent effect” in data set [6]; “Active” in [8]; “Active” in [9]. In data set [10], the Drug uptake entry is on record as “Dose-dependent effect”. Also, the Activity in [7] stood at 60%.
Take `CC(C)(C)c1cc(C(C)(C)C)c2c(c1F)COP(=O)(OC[C@H]1O[C@@H](n3cc([125I])c(=O)[nH]c3=O)C[C@@H]1O)O2` (some centres not stated): the Drug uptake entry in data set [11] and in data set [12] was “Active” each time.
`CC(C)(C)c1cc(C(C)(C)C)c2c(c1F)COP(=O)(OC[C@H]1O[C@@H](n3cc([125I])c(=O)[nH]c3=O)C[C@@H]1O)O2` (stereo in doubt): the Drug uptake is 87.3 cpm in data set [13]; 2.8 cpm in [14]; 7.8 cpm in [15]; 91.6 cpm in data set [16]; “Active” in data set [17].
